KCNQ1 act: human KCNQ1 channel potentiation or activation | AID 2648 | hit rate 0.35% among 310,000 | B-score at 10 µM | P51787 | CHO-K1 KCNQ1, thallium flux FluxOR fluorescence; hits give high values;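 active = fluorescence ratio B-score, a plate-corrected score, at least three library SD, with initial intensity B-score within 5 SD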
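Assay system: CHO-K1 cells stably expressing KCNQ1. Medium: assay buffer for compound exposure, DMSO matched across wells. Timing: 37 °C overnight plating, 90-min dark dye load, 20-min compound pretreatment. Signal: kinetic FluxOR fluorescence, 10 s baseline plus 110 s post-stimulus.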
KCNK9 block: inhibitors of human KCNK9 two-pore domain potassium channel | Q9NPC2 | HEK293 KCNK9, FluxOR thallium flux fluorescence; hits give low values | B-score at 10 µM | hit rate 1.2% among 310,000 | AID 488922;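 active = ratio B-score over 3 SD below the library mean, with starting fluorescence within 5 SD of its mean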;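 note: negative B-score means less thallium flux so channel inhibition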
hERG rescue: hERG (human) protection from proarrhythmic block; CHO-hERG, FluxOR thallium flux, dofetilide IC70 present; activation (rescue from dofetilide block), less the hit threshold, % at 10 µM; AID 1511; hit rate 0.51% among 310,000;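 active = activation above the mean of controls blocked by dofetilide plus 5 SD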;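 note: thallium influx through hERG after potassium depolarization seen as dye fluorescence rise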
KCNQ1 block: human KCNQ1 channel inhibition; CHO-K1 KCNQ1, FluxOR thallium flux fluorescence; hits give high values; B-score at 10 µM; hit rate 1.3% among 310,000; AID 2642; P51787;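 active = compounds whose thallium flux B-score, printed positive for inhibition, exceeds three library SD while starting fluorescence stays within three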;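 note: channel opened by potassium depolarization with thallium stimulus after 20 min compound exposure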
KCNK3 block: human KCNK3 channel inhibition, primary screen; CHO-KCNK3 thallium flux, FluxOR fluorescence; hits give low values; B-score at 10 µM; hit rate 0.84% among 340,000; AID 602410;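 active = B-score under library mean minus 4 SD, starting fluorescence ratio at most library mean plus 5 SD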;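 note: more negative B-score means stronger inhibition of thallium flux through KCNK3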
Kir21 block: inhibitors of mouse Kir2.1 inward-rectifier potassium channel | HEK293-Kir2.1, FluxOR thallium flux fluorescence; hits give low values | B-score at 10 µM | hit rate 0.85% among 310,000 | AID 1672;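 active = fluorescence ratio B-score at or below minus 3 SD of library scores, with starting-brightness B-score within 2 SD, cut at about -4.2 in these data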;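 note: channel flux triggered by added potassium and thallium sulfate stimulus; B-score of peak minus minimum fluorescence over baseline after thallium stimulus; more negative B-score means stronger Kir2.1 block with less thallium influx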
Target sequence (P35561 whole entry, looked up): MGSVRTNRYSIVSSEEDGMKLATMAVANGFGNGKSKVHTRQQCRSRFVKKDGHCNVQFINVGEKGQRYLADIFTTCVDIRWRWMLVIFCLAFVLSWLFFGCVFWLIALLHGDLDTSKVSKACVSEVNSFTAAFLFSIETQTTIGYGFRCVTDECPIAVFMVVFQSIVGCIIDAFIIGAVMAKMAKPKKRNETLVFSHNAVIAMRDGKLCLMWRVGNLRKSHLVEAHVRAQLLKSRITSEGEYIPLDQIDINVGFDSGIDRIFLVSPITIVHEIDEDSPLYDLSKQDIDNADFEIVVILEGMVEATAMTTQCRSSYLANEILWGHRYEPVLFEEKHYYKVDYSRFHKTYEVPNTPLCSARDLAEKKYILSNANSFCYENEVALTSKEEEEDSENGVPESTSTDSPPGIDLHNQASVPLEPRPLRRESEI
Each line names hits and unclear results; the compound was inactive in the other large screens. An excerpt weighted towards active compounds, which were near 3.7% of everything screened.

Cc1ccc2c(c1)N(Cc1ccc([N+](=O)[O-])cc1)C=NS2(=O)=O	none
CCOC(=O)C1CCCN(C(=O)c2cc(Nc3ccc(OC)cc3)nc3ccccc23)C1 (stereo unspecified)	none
CC1CC(C)CN(CCCNS(=O)(=O)c2cc(Br)cc3c2N(C(=O)C2CC2)CC3)C1 (stereo unspecified)	none
CCOc1ccccc1N(CC(=O)OC)S(C)(=O)=O	hERG rescue 4.6
Nc1cc(=O)[nH]c(SCC(=O)N2CCN(S(=O)(=O)c3ccc4ccccc4c3)CC2)n1	none
COc1cc2c(cc1OC)C(c1cccc([N+](=O)[O-])c1)N(C(=O)CCC(=O)O)CC2 (stereo unspecified)	none
COc1ccc(C=C2C=C(C(C)(C)C)C(=O)C(C(C)(C)C)=C2)cc1OC	KCNQ1 block 6
COc1ccc(NC(=S)NNc2ccc([N+](=O)[O-])cc2S(=O)(=O)Nc2ccc(C)cc2C)cc1	KCNQ1 block 7
CCn1nc(C)c(CNC(=O)c2cc(COc3ccccc3SC)on2)c1C	none
C=CCn1c(-c2cc(-c3ccc(C)cc3)nc3ccccc23)n[nH]c1=S	hERG rescue 5.8
NC(=O)c1ccsc1NC(=O)c1ccc(S(=O)(=O)N2CCCc3ccccc32)cc1	none
OCC1(CCc2ccccc2)CCN(Cc2cc(Cl)ccc2O)CC1	Kir21 block -4.8
CCc1ccc2c(c1)c(N=NC1=NC(=O)CS1)c(O)n2C	KCNQ1 act 13
CCN1C(=O)C(CC(=O)Nc2ccc(OC)cc2)N(CCCN2CCN(c3ccc(F)cc3)CC2)C1=S (stereo unspecified)	none
O=C(NC(=S)NCCc1ccccc1)c1cccc(Cl)c1	KCNQ1 act 9, hERG rescue 12
COCCn1c(-c2ccc(Cl)cc2Cl)nc2c(c(=O)c3ccccc3n2C)c1=O	none
N#CC(C(=O)Nc1cccc(Cl)c1)=C1Nc2ccccc2N1	none
COc1ccc(S(=O)(=O)NCCSc2ccc(C)cc2)cc1OC	Kir21 block -5.25
O=C(O)CC(NC(=O)C1CCCCC1)c1cc([N+](=O)[O-])ccc1Cl (stereo unspecified)	KCNQ1 block 12
CC(C)c1ccc(OCC(=O)NNC(=S)NC(=O)c2cccs2)c(Br)c1	KCNQ1 act 30
Cc1nnnn1/C(=C\c1ccccc1)C(=O)OCC(=O)Nc1cccc(S(=O)(=O)N(C)C)c1	none (no result: KCNQ1 act, KCNK9 block, hERG rescue, KCNQ1 block, Kir21 block)
c1ccc2c(c1)nc(N1CCCCC1)c1ccccc12	none
CC(C)CCCCCCCCCCCCC(=O)NCC(=O)NC1C(C)OC(Nc2ncnc3nc[nH]c23)C(O)C1O (stereo unspecified)	none (no result: KCNQ1 act, KCNK9 block, hERG rescue, KCNQ1 block, Kir21 block)
CCOC(=O)N1CCN(C(=O)COC(=O)c2cc(Cl)c(O)c(Cl)c2)CC1	hERG rescue 8.1
COc1cccc(CN(CC(=O)NC2CCCC2)C(=O)Cn2nnc(-c3cccs3)n2)c1	hERG rescue 32.4
Cc1ccc(C(=O)NCC(=O)OCC(=O)Nc2cc(S(=O)(=O)N3CCOCC3)ccc2Cl)s1	none (no result: KCNQ1 act, KCNK9 block, hERG rescue, KCNQ1 block, Kir21 block)
Cc1ccc(C2CC(c3ccccc3)=NN2C(=S)Nc2ccccc2)o1 (stereo unspecified)	KCNQ1 block 6
Nc1nc2c(s1)CCc1c-2cnn1-c1ccccc1	Kir21 block -4.47
CC1CCN(S(=O)(=O)c2ccc(NC(=O)c3cccs3)cc2)CC1	none
C=CC1CN(C(=O)OCC(Cl)(Cl)Cl)C2CC3c4ccc(OC)cc4NC3C3CC1C2CO3 (stereo unspecified)	KCNQ1 block 7 (no result: KCNK3 block)
CCOc1ccc2nc(NC(=O)CN3C(=O)C4CCCCC4C3=O)sc2c1 (stereo unspecified)	none
O=C(CCc1ccc(O)cc1)c1c(O)cc(O)cc1O[C@@H]1O[C@H](CO)[C@@H](O)[C@H](O)[C@H]1O	none
CCN(Cc1ccccc1)C(=O)COc1ccccc1	none
CC(OC(=O)Cc1ccc(F)cc1)C(=O)NCc1ccc2c(c1)OCO2 (stereo unspecified)	none
Cc1cc(/C=N/n2cnnc2)c(C)n1-c1ccc(Cl)cc1	none
O=c1[nH]nc(-c2n[nH]c(=O)o2)o1	none (no result: KCNQ1 act, KCNK9 block, hERG rescue, KCNQ1 block, Kir21 block)
CC1(C)C(=O)NCCN1C(=O)CC1C(=O)NCCN1Cc1cccc(C(F)(F)F)c1 (stereo unspecified)	none
N#Cc1ccccc1NS(=O)(=O)c1cc2c3c(c1)CCC(=O)N3CCC2	KCNQ1 act 8

Screening results as filed in PubChem BioAssay.
